Test results reported in ChEMBL document CHEMBL1124636, “3,4-Dihydro-2H-1-benzopyran-2-carboxylic acids and related compounds as leukotriene antagonists” (J Med Chem, 1989).

How the values were obtained:
Rattus norvegicus = species on record: Rattus norvegicus; assay: Inhibitory activity to inhibit Inophore-induced arachidonic acid metabolism (inhibition of LTB4 formation) in rat; assay type: functional, organism-based
How it was run: (§1)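 Rat peritoneal macrophages adhered 90 min at 37 °C, labeled with [14C]arachidonic acid 90 min, washed. Compound 30 min at 37 °C, then A23187 0.5 µM for 20 min. LTB4 and PGE2 in medium by radioimmunoassay.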

[1] = Inhibitory activity to inhibit Inophore-induced arachidonic acid metabolism (inhibition of PGE-2 formation) in rat; assay type: functional; how it was run: as §1
Cavia porcellus [2] = assay: (§2) Inhibition of leukotriene D4 induced bronchoconstriction in anesthetized guinea pigs after aerosol administration as 1% solution; assay type: functional, organism-based
How it was run: (§3)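 Guinea pigs given propranolol 0.1 mg/kg iv 5 min before 5-min ultrasonic nebulizer exposure to aqueous, NaOH-neutralized drug (% w/v) or distilled water, breathing spontaneously. LTD4 50 µg/kg iv 30 s after exposure; tracheal pressure change.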

Cavia porcellus [3] = assay: as §2; assay type: functional; how it was run: as §3
Cavia porcellus [4] = assay: Inhibition of leukotriene D4 induced bronchoconstriction in anesthetized guinea pigs after intravenous administration at a dose of 10 mg/kg; assay type: functional
How it was run: (§4)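 Male Hartley guinea pigs, 400–600 g, urethane 2 g/kg ip, jugular cannula, propranolol 0.1 mg/kg iv 5 min before challenge, succinylcholine 1.2 mg/kg iv, ventilated. Vehicle or drug iv 30 s before LTD4 25 µg/kg iv; tracheal pressure change.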

Cavia porcellus [5] = assay: Inhibition of leukotriene D4 induced bronchoconstriction in anesthetized guinea pigs after intravenous administration; assay type: functional; details: read-out: ID50 (the source's name); how it was run: as §4
[6] = target: T1, Cysteinyl leukotriene receptor 1 (Cavia porcellus, UniProt Q2NNR5); assay: Inhibitory activity of compound to block binding of [3H]leukotriene D4 to Cysteinyl leukotriene D4 receptor sites in homogenized guinea pig lung
T1 sequence (Q2NNR5 whole entry): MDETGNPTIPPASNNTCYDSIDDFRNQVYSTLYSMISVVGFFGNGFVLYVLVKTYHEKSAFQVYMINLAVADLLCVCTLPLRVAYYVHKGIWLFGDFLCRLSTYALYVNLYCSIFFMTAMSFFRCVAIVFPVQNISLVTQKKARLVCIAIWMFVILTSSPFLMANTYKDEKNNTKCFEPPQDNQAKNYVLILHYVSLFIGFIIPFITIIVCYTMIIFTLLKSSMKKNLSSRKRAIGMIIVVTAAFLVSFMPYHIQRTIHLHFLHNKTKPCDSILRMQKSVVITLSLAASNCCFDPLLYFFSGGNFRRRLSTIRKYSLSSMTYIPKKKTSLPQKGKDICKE
How it was run: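 Lung from male Hartley guinea pigs (400–500 g), homogenized in sucrose/Tris pH 7.5 with protease inhibitors; 30000g membrane pellet in 10 mM PIPES pH 7.5, 50 mM NaCl. Binding: Tyrode, 0.1% BSA, 1 mM glycine, 1 mM cysteine, 3.5 nM [3H]LTD4, 100–200 µg protein, 20 °C, 30 min; glass-fiber filtration. Nonspecific with 10^-6 M LTD4. Triplicate screen at 10 µM; IC50 by linear regression.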

[7] = test system: Cysteinyl leukotriene receptor (Cavia porcellus); assay: Inhibitory activity to block binding of [3H]leukotriene D4 to Cysteinyl leukotriene D4 receptor sites in homogenized guinea pig lung at 10 uM
[8] = target: Cysteinyl leukotriene receptor (Cavia porcellus); assay: Inhibitory activity to block binding of [3H]leukotriene D4 to LTD4 receptor sites in homogenized guinea pig lung
[9] = test system: Cysteinyl leukotriene receptor (Cavia porcellus); assay: Inhibitory activity to block binding of [3H]leukotriene D4 to LTD4 receptor sites in homogenized guinea pig lung at 10 uM
[10] = target: Dual specificity calcium/calmodulin-dependent 3',5'-cyclic nucleotide phosphodiesterase 1A (Bos taurus, UniProt P14100); assay: Inhibition of bovine heart Phosphodiesterase 1A
Sequence of Dual specificity calcium/calmodulin-dependent 3',5'-cyclic nucleotide phosphodiesterase 1A (P14100 whole entry): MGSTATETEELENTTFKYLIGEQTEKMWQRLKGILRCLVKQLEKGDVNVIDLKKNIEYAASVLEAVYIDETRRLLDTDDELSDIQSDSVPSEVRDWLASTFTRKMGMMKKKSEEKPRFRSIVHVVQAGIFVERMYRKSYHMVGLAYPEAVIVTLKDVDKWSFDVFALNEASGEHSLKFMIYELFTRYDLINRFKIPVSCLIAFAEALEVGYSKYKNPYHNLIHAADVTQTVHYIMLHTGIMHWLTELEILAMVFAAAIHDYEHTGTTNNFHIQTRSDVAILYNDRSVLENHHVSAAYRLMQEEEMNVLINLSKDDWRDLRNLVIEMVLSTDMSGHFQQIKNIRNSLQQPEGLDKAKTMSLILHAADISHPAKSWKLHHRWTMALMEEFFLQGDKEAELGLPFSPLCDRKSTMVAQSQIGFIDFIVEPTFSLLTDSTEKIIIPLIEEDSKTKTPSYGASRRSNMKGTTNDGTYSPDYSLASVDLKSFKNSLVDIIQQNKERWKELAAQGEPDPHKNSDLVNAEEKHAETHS

Compound	IC50 (Cavia porcellus [2]) [% conc]	Inhibition (Cavia porcellus [3]) [%]	inhibition in vivo at 10 mg/kg (Cavia porcellus [4]) [%]	inhibition [7] [%]	inhibition [9] [%]	also measured
COc1ccc2c(c1)c(CC(=O)O)c(C)n2C(=O)c1ccc(Cl)cc1 [INDOMETHACIN]	–	–	–	–	–	IC50 (Rattus norvegicus): 60 µM; IC50 [1]: 0.1 µM
CCCc1c(OCCCCc2nnn[nH]2)ccc(C(C)=O)c1O [TOMELUKAST]	0.4	62	77	–	–	ED50 (Cavia porcellus [5]): 5 mg/kg
O=S(=O)(Nc1cccc(OCc2ccc3ccccc3n2)c1)C(F)(F)F [RITOLUKAST]	–	–	61	–	–	ED50 (Cavia porcellus [5]): 4 mg/kg
CCCc1c(OCCCOc2cc3c(cc2C(C)=O)CCC(C(=O)O)O3)ccc(C(C)=O)c1O (centres undefined)	–	31	35	63	–	IC50 [6]: 6 µM
CCCc1c(OCCCOc2cc(NC(=O)c3nn[nH]n3)c(C)cc2Cl)ccc(C(C)=O)c1O [CGP-35949]	–	–	49	–	94	IC50 [8]: 1 µM
COc1cc(C(=O)NS(=O)(=O)c2ccccc2)ccc1Cn1ncc2ccc(NC(=O)OC3CCCC3)cc21 [ICI-198615]	0.006	99	100	–	98	ED50 (Cavia porcellus [5]): 0.03 mg/kg; IC50 [8]: 0.001 µM
CCCc1c(OCCCCCOc2ccc3c(c2)OC(C(=O)O)CC3)ccc(C(C)=O)c1O (centres undefined)	1	50	0	11	–	–
CCCc1c(OCCCCCOc2ccc3c(c2C(C)=O)OC(C(=O)O)CC3)ccc(C(C)=O)c1O (centres undefined)	–	1	19	–	72	IC50 [8]: 5 µM
CCCc1c(OCCCCOc2cc3c(cc2C(C)=O)CCC(C(=O)O)O3)ccc(C(C)=O)c1O (centres undefined)	–	37	36	26	–	–
CCCc1c(OCCCCCOc2cc3c(cc2C(=O)CC)CCC(C(=O)O)O3)ccc(C(C)=O)c1O (centres undefined)	0.3	60	7	52	–	–
CC(=O)c1ccc(OCCCCCOc2cc3c(cc2C(C)=O)CCC(C(=O)O)O3)cc1O (centres undefined)	–	0	85	–	0	ED50 (Cavia porcellus [5]): 5 mg/kg
CCCc1c(OCCCCCOc2cc3c(cc2Cl)CCC(C(=O)O)O3)ccc(C(C)=O)c1O (centres undefined)	–	0	16	–	45	–
CCCc1c(OCCCCCOc2cc3c(cc2C(C)=O)CCC2(CCC(C(=O)O)CC2)O3)ccc(C(C)=O)c1O (centres undefined)	0.08	83	32	–	81	IC50 [8]: 4 µM
CC(C)C(C)c1nc2c(=O)[nH]c(=O)[nH]c2[nH]1 (centres undefined)	–	–	–	–	–	IC50 [10]: 100 µM
CCCc1c(OCc2cccc(COc3cc4c(cc3C(C)=O)CCC(C(=O)O)O4)c2)ccc(C(C)=O)c1O (centres undefined)	–	28	20	60	–	IC50 [6]: 7 µM
CCCc1c(OCc2ccccc2CCOc2cc3c(cc2C(C)=O)CCC(C(=O)O)O3)ccc(C(C)=O)c1O (centres undefined)	–	12	24	26	–	–
CCCc1c(OCCCS(=O)(=O)c2ccc(C(=O)CCC(=O)O)cc2)ccc(C(C)=O)c1O [L-648051]	0.7	70	73	0	–	ED50 (Cavia porcellus [5]): 6 mg/kg
CCCc1c(O)c(C(C)=O)cc(Cl)c1OCCCCCOc1cc2c(cc1C(C)=O)CCC(C(=O)O)O2 (centres undefined)	–	10	11	47	–	–
CCCc1c(OCCCCCOc2cc3c(cc2C(C)=O)CCC(CCC(=O)O)O3)ccc(C(C)=O)c1O (centres undefined)	–	31	86	–	94	ED50 (Cavia porcellus [4]; read-out: ID50 (the source's name)): 5 mg/kg; IC50 [8]: 2 µM
